Measurements reported in ChEMBL document CHEMBL1649560, “Beta-lactamase-mediated beta-lactam resistance in Campylobacter species: prevalence of Cj0299 (bla OXA-61) and evidence for a novel beta-Lactamase in C. jejuni” (2009).
Values after ≈ are worked out from the molar mass of the structure shown.

Key:
Format in all cases: functional
[1] = test system: Campylobacter jejuni; test: Antibacterial activity against Campylobacter jejuni by NCCLS agar doubling dilution method
Summary of the method: (§1)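 MICs by agar doubling dilution following the NCCLS (CLSI) Campylobacter Working Group procedure, applied to ampicillin- and amoxicillin-resistant isolates from UK chicken flocks (2000–2006). C. jejuni NCTC 11168 and C. coli NCTC 11366 served as control strains. Resistance was called at an ampicillin cutoff of 8 μg/ml. Other agents were judged against Enterobacteriaceae guidelines (BSAC, CLSI).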

[2] = test system: Campylobacter coli; test: Antibacterial activity against Campylobacter coli by NCCLS agar doubling dilution method; summary of the method: as §1
[3] = test system: Campylobacter jejuni; test: Antibacterial activity against bla gene-positive and nitrocefin reaction-negative beta-lactamase harboring Campylobacter jejuni NCTC 11168 by NCCLS agar doubling dilution method
Summary of the method: (§2)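 MICs of β-lactams by agar doubling dilution following the NCCLS (CLSI) Campylobacter Working Group procedure, with C. jejuni NCTC 11168 and C. coli NCTC 11366 as controls. Isolates were from UK poultry flocks. β-Lactamase status was set by Cj0299 PCR (281-bp amplimer) and by a nitrocefin colour change of sonicated lysate within 5 min, or within 30 min on repeat.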

[4] = test system: Campylobacter jejuni; test: Antibacterial activity against bla gene-negative and nitrocefin reaction-negative beta-lactamase harboring Campylobacter jejuni isolate P835 by NCCLS agar doubling dilution method; summary of the method: as §2
[5] = test system: Campylobacter jejuni; test: Antibacterial activity against bla gene-negative and nitrocefin reaction-negative beta-lactamase harboring Campylobacter jejuni isolate P850 by NCCLS agar doubling dilution method; summary of the method: as §2
[6] = test system: Campylobacter jejuni; test: Antibacterial activity against bla gene-negative and nitrocefin reaction-negative beta-lactamase harboring Campylobacter jejuni isolate P1962 by NCCLS agar doubling dilution method; summary of the method: as §2
[7] = test system: Campylobacter jejuni; test: Antibacterial activity against bla gene-positive and nitrocefin reaction-positive beta-lactamase harboring Campylobacter jejuni isolate P285 by NCCLS agar doubling dilution method
Summary of the method: (§3)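 MICs by agar doubling dilution per the NCCLS (now CLSI) Campylobacter Working Group method. Isolates came from UK chicken flocks (feces, ceca or farm environment), 2000–2006. C. jejuni NCTC 11168 and C. coli NCTC 11366 served as control strains. The ampicillin resistance cutoff was 8 μg/ml; BSAC/CLSI Enterobacteriaceae guidelines were used for other agents.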

[8] = test system: Campylobacter jejuni; test: Antibacterial activity against bla gene-positive and nitrocefin reaction-positive beta-lactamase harboring Campylobacter jejuni isolate P286 by NCCLS agar doubling dilution method; summary of the method: as §3
[9] = test system: Campylobacter jejuni; test: Antibacterial activity against bla gene-positive and nitrocefin reaction-positive beta-lactamase harboring Campylobacter jejuni isolate P305 by NCCLS agar doubling dilution method; summary of the method: as §3
[10] = test system: Campylobacter jejuni; test: Antibacterial activity against bla gene-positive and nitrocefin reaction-positive beta-lactamase harboring Campylobacter jejuni isolate P316 by NCCLS agar doubling dilution method; summary of the method: as §3
[11] = test system: Campylobacter jejuni; test: Antibacterial activity against bla gene-positive and nitrocefin reaction-positive beta-lactamase harboring Campylobacter jejuni isolate P338 by NCCLS agar doubling dilution method; summary of the method: as §3
[12] = test system: Campylobacter jejuni; test: Antibacterial activity against bla gene-positive and nitrocefin reaction-positive beta-lactamase harboring Campylobacter jejuni isolate P790 by NCCLS agar doubling dilution method; summary of the method: as §3
[13] = test system: Campylobacter jejuni; test: Antibacterial activity against bla gene-positive and nitrocefin reaction-positive beta-lactamase harboring Campylobacter jejuni isolate P1618 by NCCLS agar doubling dilution method; summary of the method: as §2
[14] = test system: Campylobacter jejuni; test: Antibacterial activity against bla gene-positive and nitrocefin reaction-positive beta-lactamase harboring Campylobacter jejuni isolate P1650 by NCCLS agar doubling dilution method; summary of the method: as §2
[15] = test system: Campylobacter jejuni; test: Antibacterial activity against bla gene-positive and nitrocefin reaction-positive beta-lactamase harboring Campylobacter jejuni isolate P1730 by NCCLS agar doubling dilution method; summary of the method: as §3
[16] = test system: Campylobacter jejuni; test: Antibacterial activity against bla gene-positive and nitrocefin reaction-negative beta-lactamase harboring Campylobacter jejuni isolate P1698 by NCCLS agar doubling dilution method; summary of the method: as §2
[17] = test system: Campylobacter jejuni; test: Antibacterial activity against bla gene-positive and nitrocefin reaction-negative beta-lactamase harboring Campylobacter jejuni isolate P1699 by NCCLS agar doubling dilution method; summary of the method: as §2
[18] = test system: Campylobacter jejuni; test: Antibacterial activity against bla gene-negative and nitrocefin reaction-positive beta-lactamase harboring Campylobacter jejuni isolate P843 by NCCLS agar doubling dilution method; summary of the method: as §2
[19] = test system: Campylobacter jejuni; test: Antibacterial activity against bla gene-negative and nitrocefin reaction-positive beta-lactamase harboring Campylobacter jejuni isolate P854 by NCCLS agar doubling dilution method; summary of the method: as §2
[20] = test system: Campylobacter coli; test: Antibacterial activity against bla gene-positive and nitrocefin reaction-positive beta-lactamase harboring Campylobacter coli isolate P321 by NCCLS agar doubling dilution method; summary of the method: as §2
[21] = test system: Campylobacter coli; test: Antibacterial activity against bla-positive and beta-lactamase-weakly positive Campylobacter coli isolate P1627 by NCCLS agar doubling dilution method; summary of the method: as §3
[22] = test system: Campylobacter coli; test: Antibacterial activity against bla gene-positive and nitrocefin reaction-positive beta-lactamase harboring Campylobacter coli isolate P1826 by NCCLS agar doubling dilution method; summary of the method: as §2
[23] = test system: Campylobacter jejuni; test: Antibacterial activity against Campylobacter jejuni isolate P270 harboring blaOXA-61::cat gene by NCCLS agar doubling dilution method
[24] = test system: Campylobacter jejuni; test: Antibacterial activity against Campylobacter jejuni isolate P338 harboring blaOXA-61::cat gene by NCCLS agar doubling dilution method
Summary of the method: (§4)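 Agar doubling dilution MICs (NCCLS/CLSI Campylobacter Working Group method) against Cj0299-inactivated mutants. Mutants were made by transforming the C. jejuni isolate with pCI and selecting on Mueller-Hinton agar with 10 μg/ml chloramphenicol for 3–5 days. Chromosomal insertion was confirmed by PCR with Cj0299 and cat primers.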

[25] = test system: Campylobacter jejuni; test: Antibacterial activity against bla gene-positive and nitrocefin reaction-positive beta-lactamase harboring Campylobacter jejuni isolate P1093 by NCCLS agar doubling dilution method; summary of the method: as §2
[26] = test system: Campylobacter jejuni; test: Antibacterial activity against Campylobacter jejuni isolate P1093 harboring blaOXA-61::cat gene by NCCLS agar doubling dilution method; summary of the method: as §4

Structure (SMILES) | MIC50 [1] | MIC90 [1] | MIC50 [2] | MIC90 [2] | MIC [3] | MIC [4] | MIC [5] | MIC [6] | MIC [7] | MIC [8] | MIC [9] | MIC [10] | MIC [11] | MIC [12] | MIC [13] | MIC [14] | MIC [15] | MIC [16] | MIC [17] | MIC [18] | further results
C[C@H]1[C@H](NC(=O)/C(=N\OC(C)(C)C(=O)O)c2csc(N)n2)C(=O)N1S(=O)(=O)O [AZTREONAM] | 64 µg/mL (≈ 147 µM) | > 128 µg/mL | 64 µg/mL (≈ 147 µM) | > 128 µg/mL | 64 µg/mL (≈ 147 µM) | 128 µg/mL (≈ 294 µM) | > 32 µg/mL | 4 µg/mL (≈ 9.19 µM) | > 128 µg/mL | > 128 µg/mL | > 128 µg/mL | > 128 µg/mL | 128 µg/mL (≈ 294 µM) | > 128 µg/mL | 64 µg/mL (≈ 147 µM) | 128 µg/mL (≈ 294 µM) | 32 µg/mL (≈ 73.5 µM) | 128 µg/mL (≈ 294 µM) | < 1 µg/mL | > 128 µg/mL | MIC [19]: 4 µg/mL (≈ 9.19 µM); MIC [20]: > 128 µg/mL; MIC [21]: > 128 µg/mL; MIC [22]: 32 µg/mL (≈ 73.5 µM)
CCN1CCN(C(=O)N[C@@H](C(=O)N[C@@H]2C(=O)N3[C@@H]2SC(C)(C)[C@@H]3C(=O)O)c2ccccc2)C(=O)C1=O [PIPERACILLIN] | ≥ 512 µg/mL | > 512 µg/mL | 512 µg/mL (≈ 989 µM) | 512 µg/mL (≈ 989 µM) | 512 µg/mL (≈ 989 µM) | > 256 µg/mL | > 256 µg/mL | > 256 µg/mL | > 256 µg/mL | > 256 µg/mL | > 256 µg/mL | > 256 µg/mL | > 256 µg/mL | 128 µg/mL (≈ 247 µM) | > 512 µg/mL | > 512 µg/mL | > 512 µg/mL | > 512 µg/mL | 256 µg/mL (≈ 495 µM) | > 256 µg/mL | MIC [2]: 512 µg/mL (≈ 989 µM); MIC [23]: 8 µg/mL (≈ 15.5 µM); MIC [24]: 8 µg/mL (≈ 15.5 µM); MIC [25]: 128 µg/mL (≈ 247 µM); MIC [26]: 16 µg/mL (≈ 30.9 µM); MIC [19]: > 256 µg/mL; MIC [20]: > 256 µg/mL; MIC [21]: 512 µg/mL (≈ 989 µM); MIC [22]: 512 µg/mL (≈ 989 µM)
CC1(C)S[C@@H]2[C@H](NC(=O)C(C(=O)O)c3ccccc3)C(=O)N2[C@H]1C(=O)O (stereo not given in full) [CARBENICILLIN] | 128 µg/mL (≈ 338 µM) | 256 µg/mL (≈ 677 µM) | 128 µg/mL (≈ 338 µM) | 256 µg/mL (≈ 677 µM) | 16 µg/mL (≈ 42.3 µM) | 8 µg/mL (≈ 21.1 µM) | 256 µg/mL (≈ 677 µM) | < 16 µg/mL | 256 µg/mL (≈ 677 µM) | 256 µg/mL (≈ 677 µM) | > 256 µg/mL | 128 µg/mL (≈ 338 µM) | 128 µg/mL (≈ 338 µM) | 256 µg/mL (≈ 677 µM) | 128 µg/mL (≈ 338 µM) | 64 µg/mL (≈ 169 µM) | 128 µg/mL (≈ 338 µM) | 32 µg/mL (≈ 84.6 µM) | 64 µg/mL (≈ 169 µM) | < 16 µg/mL | MIC [23]: 4 µg/mL (≈ 10.6 µM); MIC [24]: 8 µg/mL (≈ 21.1 µM); MIC [25]: 256 µg/mL (≈ 677 µM); MIC [26]: 16 µg/mL (≈ 42.3 µM); MIC [19]: > 256 µg/mL; MIC [20]: 256 µg/mL (≈ 677 µM); MIC [21]: 32 µg/mL (≈ 84.6 µM); MIC [22]: 128 µg/mL (≈ 338 µM)
CC(=O)OCC1=C(C(=O)O)N2C(=O)[C@@H](NC(=O)Cc3cccs3)[C@H]2SC1 [CEPHALOTHIN] | > 256 µg/mL | > 256 µg/mL | 256 µg/mL (≈ 646 µM) | > 256 µg/mL |  |  |  |  |  |  |  |  |  |  |  |  |  |  |  |  | 
CC1(C)S[C@@H]2[C@H](NC(=O)[C@H](N)c3ccc(O)cc3)C(=O)N2[C@H]1C(=O)O [AMOXICILLIN] | 64 µg/mL (≈ 175 µM) | 128 µg/mL (≈ 350 µM) | 128 µg/mL (≈ 350 µM) | > 128 µg/mL | 4 µg/mL (≈ 10.9 µM) | 0.25 µg/mL (≈ 0.684 µM) | 1 µg/mL (≈ 2.74 µM) | 2 µg/mL (≈ 5.47 µM) | 64 µg/mL (≈ 175 µM) | 64 µg/mL (≈ 175 µM) | 64 µg/mL (≈ 175 µM) | 32 µg/mL (≈ 87.6 µM) | 64 µg/mL (≈ 175 µM) | 64 µg/mL (≈ 175 µM) | 64 µg/mL (≈ 175 µM) | 64 µg/mL (≈ 175 µM) | 64 µg/mL (≈ 175 µM) | 128 µg/mL (≈ 350 µM) | 64 µg/mL (≈ 175 µM) | 64 µg/mL (≈ 175 µM) | MIC [25]: 64 µg/mL (≈ 175 µM); MIC [19]: 128 µg/mL (≈ 350 µM); MIC [20]: 64 µg/mL (≈ 175 µM); MIC [21]: 8 µg/mL (≈ 21.9 µM); MIC [22]: 128 µg/mL (≈ 350 µM)
